Data from ChEMBL document CHEMBL1125798, “Synthesis and biological activity of a series of diaryl-substituted alpha-cyano-beta-hydroxypropenamides, a new class of anthelmintic agents” (1991).

Assays:
Assay type in all cases: functional
[1] = test system: Heligmosomoides polygyrus; experiment: Anthelmintic activity against mice, infected with parasite Nematospiroides dubius, at a dose of 125 (ppm in feed)
Summary of the method: (§1)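 Compound was given in feed ad libitum from 24 h postinfection for 18 days, four mice per group. On day 19, N. dubius were counted in the duodenum and H. nana in the ileum. Result is % reduction of mean worm burden vs untreated control; ≤25% was recorded as 0.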

Rodentolepis nana [2] = experiment: Anthelmintic activity against mice infected with parasite Hymenolepis nana at a dose of 125 ppm (in feed); summary of the method: as §1
[3] = test system: Heligmosomoides polygyrus; experiment: Anthelmintic activity against mice infected with parasite Nematospiroides dubius, at a dose of 62(ppm in feed).; summary of the method: as §1
Rodentolepis nana [4] = experiment: Anthelmintic activity against mice infected with parasite Hymenolepis nana at a dose of 62(ppm in feed).; summary of the method: as §1
[5] = test system: Heligmosomoides polygyrus; experiment: Anthelmintic activity against mice, infected with parasite Nematospiroides dubius, at a dose of 250(ppm in feed); summary of the method: as §1
Rodentolepis nana [6] = experiment: The compound was tested for anthelmintic activity against mice, infected with parasite Hymenolepis nana at a dose of 250(ppm in feed); summary of the method: as §1
Ovis aries [7] = experiment: Anthelmintic activity against sheep, infected with Ostertagia circumcincta, at a dose of 30 mg/kg.
Summary of the method: (§2)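 Merino ewes and wethers (12-15 months, 25-35 kg) received L3 intraruminally on day 0. Susceptible strains: H. contortus 6000, O. circumcincta 8000, T. colubriformis 8000. Benzimidazole-resistant strains: 8000, 9000, 9000. Animals were allocated by day-27 fecal egg count (n = 4-7) and given a single intraruminal dose in 0.5% carboxymethylcellulose saline. Adult worms in abomasum and small intestine were counted on day 35. Result is mean % reduction vs untreated controls.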

Ovis aries [8] = experiment: Anthelmintic activity against sheep, infected with Haemonchus contortus, at a dose of 30 mg/kg.; summary of the method: as §2
Ovis aries [9] = experiment: Anthelmintic activity against sheep, infected with Trichostrongylus colubriformis, at a dose of 30 mg/kg.; summary of the method: as §2
[10] = test system: Heligmosomoides polygyrus; experiment: Anthelmintic activity against mice, infected with parasite Nematospiroides dubius, at a dose of 62(ppm in feed); summary of the method: as §1
Rodentolepis nana [11] = experiment: The compound was tested for anthelmintic activity against mice, infected with parasite Hymenolepis nana at a dose of 500(ppm in feed); summary of the method: as §1
[12] = test system: Heligmosomoides polygyrus; experiment: Anthelmintic activity against mice, infected with parasite Nematospiroides dubius, at a dose of 500(ppm in feed); summary of the method: as §1
Rodentolepis nana [13] = experiment: The compound was tested for anthelmintic activity against mice, infected with parasite Hymenolepis nana at a dose of 31(ppm in feed); summary of the method: as §1
[14] = test system: Heligmosomoides polygyrus; experiment: Anthelmintic activity against mice, infected with parasite Nematospiroides dubius, at a dose of 31(ppm in feed); summary of the method: as §1

| SMILES | Reduction [1] [%] | Reduction (Rodentolepis nana [2]) [%] | Reduction [3] [%] | Reduction (Rodentolepis nana [4]) [%] | further results |
| --- | --- | --- | --- | --- | --- |
| CN(C(=O)/C(C#N)=C(\O)c1ccc(C(F)(F)F)cc1)c1ccc(C(F)(F)F)cc1 | 100 | 0 | 76 | 0 | – |
| N#C/C(C(=O)Nc1ccc(Br)cc1)=C(/O)c1ccc(C(F)(F)F)cc1 | 100 | 95 | 56 | 0 | – |
| Cc1cc(C#N)ccc1NC(=O)/C(C#N)=C(\O)c1ccc(C(F)(F)F)cc1 | 90 | 100 | 0 | 0 | – |
| CC(=O)c1ccc(NC(=O)/C(C#N)=C(\O)c2ccc(C(F)(F)F)cc2)cc1 | 0 | 0 | – | – | – |
| CS(=O)(=O)c1ccc(NC(=O)/C(C#N)=C(\O)c2ccc(C(F)(F)F)cc2)cc1 | 0 | 0 | – | – | – |
| N#C/C(C(=O)Nc1ccc(Cl)c(Cl)c1)=C(/O)c1ccc(Cl)cc1 | 57 | 47 | – | – | – |
| N#C/C(C(=O)c1ccc(C(F)(F)F)cc1)=C(/S)Nc1ccc(C(F)(F)F)cc1 | 0 | 0 | – | – | Reduction [5]: 100%; Reduction (Rodentolepis nana [6]): 90% |
| N#C/C(C(=O)Nc1ccc(C(F)(F)F)cc1)=C(/O)c1ccc(I)cc1 | 97 | 89 | 0 | 0 | – |
| N#C/C(C(=O)Nc1ccc(Cl)cc1)=C(/O)c1ccc(Cl)cc1 | 100 | 100 | 59 | 30 | – |
| N#C/C(C(=O)Nc1ccc(C(F)(F)F)cc1)=C(/O)c1ccccc1C(F)(F)F | 0 | 0 | – | – | – |
| N#C/C(C(=O)Nc1ccc(C(F)(F)F)cc1)=C(/O)Cc1ccc(C(F)(F)F)cc1 | 35 | 0 | – | – | Reduction [5]: 90%; Reduction (Ovis aries [7]): 0%; Reduction (Rodentolepis nana [6]): 0%; Reduction (Ovis aries [8]): 78%; Reduction (Ovis aries [9]): 0% |
| N#C/C(C(=O)Nc1ccc(C(F)(F)F)cc1)=C(O)\C=C\c1ccc(C(F)(F)F)cc1 | – | – | – | – | Reduction [5]: 48%; Reduction (Rodentolepis nana [6]): 0% |
| N#C/C(C(=O)Nc1ccc(F)cc1)=C(/O)c1ccc(C(F)(F)F)cc1 | 100 | 0 | – | 0 | Reduction [10]: 0% |
| N#C/C(C(=O)Nc1ccc(Oc2ccc(Cl)cc2)c(Cl)c1)=C(/O)c1ccc(C(F)(F)F)cc1 | 0 | 0 | – | – | Reduction (Rodentolepis nana [11]): 83%; Reduction [12]: 100%; Reduction (Ovis aries [7]): 0%; Reduction (Ovis aries [8]): 0%; Reduction (Ovis aries [9]): 0% |
| COC(=O)c1ccc(NC(=O)/C(C#N)=C(\O)c2ccc(C(F)(F)F)cc2)cc1 | 0 | 0 | – | – | – |
| N#C/C(C(=O)Nc1ccc(C(F)(F)F)cc1)=C(/O)c1ccc(Oc2ccc(Cl)cc2)cc1 | 30 | 0 | – | – | – |
| N#C/C(C(=O)Nc1ccc(Br)cc1)=C(/O)c1ccc(Br)cc1 | 100 | 0 | 29 | 0 | – |
| N#C/C(C(=O)Nc1ccc(Sc2ccc(Cl)cc2)cc1)=C(/O)c1ccc(C(F)(F)F)cc1 | 0 | 0 | – | – | Reduction [5]: 94%; Reduction (Rodentolepis nana [6]): 33% |
| N#C/C(C(=O)Nc1ccc(Cl)c(Cl)c1)=C(/O)c1ccc(C(F)(F)F)cc1 | 100 | 93 | 0 | 0 | – |
| N#C/C(C(=O)Nc1ccc(Cl)cc1)=C(/O)c1ccc(C(F)(F)F)cc1 | 100 | 100 | 65 | 78 | – |
| N#CSc1ccc(NC(=O)/C(C#N)=C(\O)c2ccc(C(F)(F)F)cc2)cc1 | 0 | 0 | – | – | – |
| Cc1ccc(/C(O)=C(\C#N)C(=O)Nc2ccc(C(F)(F)F)cc2)cc1 | 0 | 0 | – | – | – |
| N#C/C(C(=O)Nc1ccccc1C(F)(F)F)=C(/O)c1ccc(C(F)(F)F)cc1 | 0 | 0 | – | – | – |
| N#C/C(C(=O)Nc1ccc(N=C=S)cc1)=C(/O)c1ccc(C(F)(F)F)cc1 | 80 | 0 | – | – | – |
| N#C/C(C(=O)Nc1ccc(Cl)c(Cl)c1)=C(/O)c1ccc(Cl)c(Cl)c1 | 0 | 0 | – | – | Reduction (Ovis aries [7]): 0%; Reduction (Ovis aries [8]): 100%; Reduction (Ovis aries [9]): 0% |
| N#C/C(C(=O)Nc1ccc(C#N)cc1)=C(/O)c1ccc(C(F)(F)F)cc1 | 100 | 100 | 43 | 0 | Reduction (Ovis aries [7]): 7%; Reduction (Ovis aries [8]): 87%; Reduction (Ovis aries [9]): 26% |

| SMILES | Reduction [1] [%] | Reduction (Rodentolepis nana [2]) [%] | Reduction [3] [%] | Reduction (Rodentolepis nana [4]) [%] | further results |
| --- | --- | --- | --- | --- | --- |
| COc1ccc(NC(=O)/C(C#N)=C(\O)c2ccc(C(F)(F)F)cc2)cc1 | 0 | 0 | – | – | – |
| N#C/C(C(=O)Nc1ccc(C(F)(F)F)cc1)=C(/O)c1ccc(Cl)cc1Cl | – | – | 32 | 52 | – |
| N#C/C(C(=O)Nc1ccc(C(F)(F)F)cc1)=C(/O)c1ccc(OC(F)(F)F)cc1 | 100 | 100 | 86 | 0 | – |
| N#C/C(C(=O)Nc1ccc(C(F)(F)F)cc1)=C(/O)c1ccc(F)cc1 | 100 | 100 | 0 | 0 | – |
| N#C/C(C(=O)Nc1ccccc1)=C(/O)c1ccc(C(F)(F)F)cc1 | – | – | – | – | Reduction (Rodentolepis nana [11]): 100%; Reduction [12]: 32% |
| N#C/C(C(=O)Nc1ccc(C(F)(F)F)cc1)=C(/O)c1ccc([N+](=O)[O-])cc1 | – | – | 0 | 69 | – |
| N#C/C(C(=O)Nc1ccc(I)cc1)=C(/O)c1ccc(C(F)(F)F)cc1 | 100 | 0 | 0 | 0 | – |
| N#C/C(C(=O)Nc1ccc(C(F)(F)F)cc1)=C(/O)c1ccc(Cl)c(Cl)c1 | 95 | 0 | 0 | 0 | – |
| N#C/C(C(=O)Nc1ccc(C(F)(F)F)cc1)=C(/O)c1ccc(C#N)cc1 | 28 | 78 | – | – | – |
| CCN(CC)C(=O)c1ccc(NC(=O)/C(C#N)=C(\O)c2ccc(C(F)(F)F)cc2)cc1 | 0 | 0 | – | – | – |
| N#C/C(C(=O)Nc1ccc(Sc2ccccc2)cc1)=C(/O)c1ccc(C(F)(F)F)cc1 | – | – | – | – | Reduction [5]: 0%; Reduction (Rodentolepis nana [6]): 0% |
| N#C/C(C(=O)Nc1ccc(C(F)(F)F)cc1)=C(/O)c1cccc(Cl)c1 | 0 | 0 | – | – | – |
| N#C/C(C(=O)Nc1ccc(C(F)(F)F)cc1)=C(/O)c1ccc(S(=O)(=O)c2ccccc2)cc1 | 0 | 0 | – | – | – |
| N#C/C(C(=O)Nc1ccc(C(F)(F)F)cc1)=C(/O)c1cc(Cl)cc(Cl)c1 | 100 | 100 | 0 | 0 | Reduction (Ovis aries [7]): 0%; Reduction (Ovis aries [8]): 100%; Reduction (Ovis aries [9]): 0% |
| N#C/C(C(=O)Nc1ccc(C(F)(F)F)cc1)=C(/O)c1cccc(C(F)(F)F)c1 | 89 | 100 | 0 | 0 | – |
| N#C/C(C(=O)Nc1ccc(C(F)(F)F)cc1)=C(/O)c1ccc(Cl)cc1 | – | – | 53 | 0 | – |
| COc1ccc(/C(O)=C(\C#N)C(=O)Nc2ccc(C(F)(F)F)cc2)cc1 | 0 | 0 | – | – | – |
| N#C/C(C(=O)Nc1ccc(Cl)cc1)=C(/O)c1ccc(Cl)c(Cl)c1 | 100 | 100 | 32 | 0 | – |
| N#C/C(C(=O)Nc1ccc(OC(F)(F)F)cc1)=C(/O)c1ccc(OC(F)(F)F)cc1 | – | – | 100 | 56 | Reduction (Rodentolepis nana [13]): 0%; Reduction [14]: 39% |
| N#C/C(C(=O)Nc1ccc(Cl)cc1Cl)=C(/O)c1ccc(C(F)(F)F)cc1 | 89 | 100 | 0 | 63 | – |
| N#C/C(C(=O)Nc1ccc(F)cc1)=C(/O)c1ccc(F)cc1 | 0 | 0 | – | – | – |
| N#C/C(C(=O)Nc1ccc(Cl)cc1)=C(/O)c1ccc(Br)cc1 | 100 | 0 | 76 | 0 | – |
| N#C/C(C(=O)Nc1ccc(Br)cc1)=C(/O)c1ccc(Cl)cc1 | 100 | 0 | 47 | 0 | – |
| Cc1cc([N+](=O)[O-])ccc1NC(=O)/C(C#N)=C(\O)c1ccc(C(F)(F)F)cc1 | 97 | 99 | 35 | 0 | Reduction (Ovis aries [7]): 0%; Reduction (Ovis aries [8]): 0%; Reduction (Ovis aries [9]): 0% |
| N#C/C(C(=O)Nc1cccc(C(F)(F)F)c1)=C(/O)c1ccc(C(F)(F)F)cc1 | 0 | 0 | – | – | – |
